Bioassay records as filed in PubChem.
DENV2 CPE rescue – DENV2-induced cell death inhibition. DENV2-infected cells, cytopathic effect rescue, plate reader. CPE inhibition, % at 9.99 µM. actives 1.7% (n = 350,000). AID 651640; in the data active means CPE inhibition above about 20%, passing the limit was not always enough; tested in BHK-21 cells;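 further: 0% = median of neutral control wells and 100% = median of positive control wells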
E-sel inducer – E-selectin induction on HUVECs | activation, % at 7.58 µM | AID 686992 | actives 0.37% (n = 260,000) | HUVEC E-selectin immunofluorescence imaging; normalized: neutral wells 0, TNF-alpha wells 100 | P16581;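 active means mean E-selectin-positive cell signal at least 10% of the positive control, reached in at least 60% of replicates, without over 20% cell loss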
Target sequence (P16581 whole entry, looked up): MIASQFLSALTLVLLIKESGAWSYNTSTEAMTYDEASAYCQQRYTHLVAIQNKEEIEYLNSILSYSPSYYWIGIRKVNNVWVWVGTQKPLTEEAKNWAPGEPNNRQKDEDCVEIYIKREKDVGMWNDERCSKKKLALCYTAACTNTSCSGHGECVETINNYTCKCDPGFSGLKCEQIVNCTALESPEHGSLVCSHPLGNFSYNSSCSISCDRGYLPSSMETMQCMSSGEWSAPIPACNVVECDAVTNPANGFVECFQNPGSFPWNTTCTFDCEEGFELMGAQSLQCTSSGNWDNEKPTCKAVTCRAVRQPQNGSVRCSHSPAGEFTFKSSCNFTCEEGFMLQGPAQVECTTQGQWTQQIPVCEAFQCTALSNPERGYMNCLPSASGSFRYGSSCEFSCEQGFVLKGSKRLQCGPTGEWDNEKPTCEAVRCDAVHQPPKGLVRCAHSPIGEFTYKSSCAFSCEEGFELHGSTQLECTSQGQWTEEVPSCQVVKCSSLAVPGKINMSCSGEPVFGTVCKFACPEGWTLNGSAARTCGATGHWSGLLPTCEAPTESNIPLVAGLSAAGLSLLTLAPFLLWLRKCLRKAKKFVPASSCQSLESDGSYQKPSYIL
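Test system: HUVEC | Signal: Immunofluorescence imaging | Read-out: Percent E-selectin-positive cells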
miR122 inh – miR-122 inhibition in Huh7 cells; actives 0.3% (n = 340,000); Huh7 miR-122 Renilla luciferase sensor, 48 h; neutral wells = 0, positive control = 100; activation (reporter increase), % at 12.5 µM;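 active means mean replicate activation score at least 90 and every replicate individually at or above 90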;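 further: higher luciferase means less miR-122 activity so hits act as miR-122 inhibitors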
Cneo AK release – causes C. neoformans cell lysis. adenylate kinase release luminescence, 4 h; normalised: neutral wells 0, clomiphene wells 100. AID 651654. lysis activity, % at 15 µM. actives 0.2% (n = 360,000);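 active means mean lysis activity across replicates of at least 80%, whatever share of replicates individually reach that level; inactive means mean lysis activity below 80%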
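Material – log-phase Cryptococcus neoformans yeast cells · Input – 5 × 10^6 yeast cells/mL · Medium – fresh YPD growth medium · Doses – single compound concentration per well · Timing – static 4 h at 37 °C with compound, 1 h detection · Detection – adenylate kinase release luminescence · Read-out – signal increase indicating cell lysis · Control set – Clomiphene as positive lysis control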
rRNA inh HTS – inhibits bacterial ribosomal RNA function over humanized ribosomes | actives 1.6% (n = 350,000) | AID 720706 | E. coli WT GFP vs humanized-ribosome RFP mutants, fluorescence, 24 h; hits give low values; DMSO median 0, no signal -100 | GFP signal change (wild-type ribosome), % (concentration not given with the values);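 active means significant combined selectivity score with lowered wild-type GFP, culture density cut under 30%, mutant RFP and density less affected; inactive means any of these conditions unmet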
An asterisk follows results filed as active; ? = inconclusive; . = no result shown; ! = a repeat was not active; [ ] = remark or other dose. Sampled rows, rich in hits. Any-hit rate of the full collection: about 3.1%.

SMILES	DENV2 CPE rescue	E-sel inducer	miR122 inh	Cneo AK release	rRNA inh HTS
Cc1c(Cc2ccccc2)c(=O)oc2c(C)c(OC(C)C(=O)NCC3CCC(C(=O)O)CC3)ccc12 (stereo not drawn)	-9	.	2	-4	-21*
Cc1ccccc1S(=O)(=O)N1CC[C@@H]2[C@H](CO)Nc3ccc(-c4ccc(C#N)cc4)cc3[C@@H]21	25*	0	2[16.7 µM]	-1	-21
O=C(C[C@H]1C[C@H]2c3cc(NS(=O)(=O)c4ccc(F)cc4)ccc3O[C@H]2[C@@H](CO)O1)N1CCOCC1	9	0	-4[16.7 µM]	2	0
COc1ccc(S(=O)(=O)Nc2ccccc2C(F)(F)F)cc1	.	.	6	2	.
O=C(/C=C/c1ccco1)N(Cc1cccc(Cl)c1)C1CCS(=O)(=O)C1 (stereo not drawn)	-6	1	.	.	2
C[C@@H]1CN([C@@H](C)CO)C(=O)c2cc(NC(=O)c3ccccc3)ccc2O[C@@H](C)CCCCO[C@H]1CN(C)Cc1ccc(C(=O)O)cc1	-12	0	-6[16.7 µM]	0	3
COc1cccc(CN2[C@H](CO)[C@@H](c3ccccc3)C23CN(Cc2ccccc2OC)C3)c1	1	0	.	.	-3
COc1ccc(-c2ccc([C@H]3[C@@H](CO)N4C(=O)CN(C(=O)C5CCCC5)C[C@H]34)cc2)cc1	4	0	.	.	-5
O=C(NCc1nc2ccccc2[nH]1)C1=C[C@@H](c2ccc(C(F)(F)F)cc2)C[C@@H](OCCCCO)O1	-10	1	-5	1	-3
C[C@@H]1CN([C@@H](C)CO)C(=O)c2cc(C#CCN(C)C)cnc2O[C@H]1CN(C)Cc1ccc(-c2ccccc2)cc1	-3	0	-23[16.7 µM]	-8	3
CCOc1ccc(CCNC(=O)CCn2ccc3cc(S(=O)(=O)N4CCCC4)ccc32)cc1	-3	.	6	6	-21*
C[C@H]1CN([C@@H](C)CO)C(=O)c2cc(NC(=O)CCC(F)(F)F)ccc2O[C@H]1CN(C)C(=O)Nc1ccccc1	4	0	10[16.7 µM]	-6	-1
O=C(/C=C/c1ccco1)Nc1ccc(-c2nc3ccccc3[nH]2)cc1	.	0	101*	0	.
CCC(=O)Nc1ccc2c(c1)OC[C@@H](C)N(C(=O)c1ccccn1)C[C@@H](C)[C@H](OC)CN(C)C2=O	26*	0	1[16.7 µM]	-3	1
CC(=O)Nc1cnc(-c2ccccc2C(C)=O)cn1	-8	0	-7	1	8
COc1ccc(CN(C)C[C@@H]2OCCCC[C@H](C)Oc3ccc(NC(=O)Cc4ccccc4)cc3C(=O)N([C@@H](C)CO)C[C@H]2C)cc1	27*	0	-14[16.7 µM]	2	-2
CCOC1=C2CN(S(=O)(=O)c3ccc(C)cc3)[C@H](c3ccc(CC)cc3)C[C@@H]2N(S(=O)(=O)c2ccc(C)cc2)[C@H](c2ccccc2)C1	95*	0	43	-1	7
Cc1ccc(CC(=O)N(Cc2ccccc2)c2ccccn2)cc1	-2	-2	118*	.	-4
CC(C)NC(=O)N(C)C[C@@H]1Oc2cc(C#C[C@H](C)O)ccc2S(=O)(=O)N([C@@H](C)CO)C[C@@H]1C	2	1	24[16.7 µM]	2	0
CO[C@H]1CN(C)C(=O)c2cc(NC(=O)CC(F)(F)F)ccc2OC[C@H](C)NC[C@@H]1C	-7	3	.	.	2
Cc1ccc(-n2c(Cc3ccccc3)n[nH]c2=S)c(C)c1	0	.	.	.	-35
O=C(C[C@H]1C[C@@H]2c3cc(NC(=O)Nc4ccc(C(F)(F)F)cc4)ccc3O[C@@H]2[C@@H](CO)O1)NCc1ccc2c(c1)OCO2	-3	-1	-2[16.7 µM]	13	-5
CCOC(=O)N1CCN(C(C(=O)NC2CCCC2)C(C)C)CC1 (stereo not drawn)	30*	0	.	.	8
O=S1(=O)CCOCCCN1Cc1ccccc1Br	33*	.	-2	-1	6
CNC(=O)C[C@H]1CC[C@@H]2[C@H](COc3ccc(NC(=O)NCc4ccccc4)cc3C(=O)N2C)O1	0	0	8[16.7 µM]	-4	1
SMILES	DENV2 CPE rescue	E-sel inducer	miR122 inh	Cneo AK release	rRNA inh HTS
O=C(COc1ccc(-c2nnco2)cc1)NCc1ccccc1Cl	43*	.	.	.	15
COc1ccc(S(=O)(=O)Nc2ccc3c(c2)C(=O)N([C@@H](C)CO)C[C@@H](C)[C@@H](CN(C)Cc2ccc(C(=O)Nc4ccccc4N)cc2)O3)cc1	1	34*	18[16.7 µM]	-1	2
COc1ccccc1OCCn1cc(C=O)c2ccccc21	3	?	.	1	-2
COc1ccc(S(=O)(=O)Nc2ccc3c(c2)CC(=O)N([C@H](C)CO)C[C@@H](C)[C@H](CN(C)C(=O)NC2CCCCC2)O3)cc1	3	48*	7[16.7 µM]	0	8
NNc1nc(-c2ccccc2)c2cc(Br)ccc2n1	-3	-1	-9	-4	-12
CNC[C@H]1OCCCC[C@H](C)Oc2ccc(NC(=O)CCCN(C)C)cc2C(=O)N([C@H](C)CO)C[C@@H]1C	6	0	-4	107*!	5
C[C@@H]1C(=O)N[C@@H](c2ccc3c(c2)OCO3)CC=CC[C@H](C)Oc2ccccc2C(=O)N1C (mixture of isomers)	.	.	.	.	-5
Cc1c(Cc2ccccc2)c(=O)oc2cc(OCC(=O)NC(Cc3ccc(Cl)cc3)C(=O)O)ccc12 (stereo not drawn)	-12	.	-10	0	-27*
COc1ccc(S(=O)(=O)N(C)C[C@@H]2Oc3ccc(N(C)C)cc3CC(=O)N([C@@H](C)CO)C[C@@H]2C)cc1	15	0	4[16.7 µM]	-2	-1
COC(=O)Cc1[nH]n(-c2nc3ccccc3s2)c(=O)c1C(C)=Nc1ccc(C)cc1	2	.	.	.	-26*
COc1cccc(C2C(=O)c3ccccc3C2=O)c1	1	66*	1	-3	19
CN(C)CCCCCCNC(=O)[C@@H]1C[C@@H]2C(=O)N3CCC[C@H]3C(=O)N2[C@@H]1c1ccc(O)cc1	-4	.	.	27	.
CCOC(=O)c1ccc(NC(C)=O)c([N+](=O)[O-])c1	-5	0	1	0	6
COC(=O)C1=C(C)N(Cc2ccc(Br)cc2)C(=S)NC1c1ccc(F)cc1 (stereo not drawn)	-7	0	.	.	-8
N#C[C@@H]1[C@@H](c2ccccc2C2=CCCCC2)[C@H](CO)N1C(=O)C1CCOCC1	-12	0	.	.	-3
Cc1cccc(Nc2nc(N)c([N+](=O)[O-])c(NCc3ccccc3)n2)c1	7	.	18	0	-14
COc1ccc(S(=O)(=O)N2CCC(C(=O)NCCC(=O)NCc3cccnc3)CC2)cc1	75*	0	-2	-2	13
Cc1ccc(NC(=S)NC(C)CCc2ccccc2)cc1C (stereo not drawn)	17	.	.	.	-48
O=C(C[C@H]1C=C[C@H](NC(=O)c2ccccc2)[C@@H](CO)O1)NCc1ccc(Oc2ccccc2)cc1	1	0	-8[16.7 µM]	-6	1
